Bioassay records: PubChem BioAssay, The Scripps Research Institute Molecular Screening Center
This is a sample that favours compounds with a hit; in the whole collection about 1.9% have one here.
CHRM4 antagonist – human M4 muscarinic receptor antagonists, primary screen, CHO cells, Fluo-8 calcium fluorescence; CHO-hM4 cells, ACh EC80; inhibition, % at 3 µM; 360,000 tested, 0.73% active; AID 624125, 2012;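 active = inhibition above its plate's cutoff, the mean inhibition of sample wells plus 3 SD, cut at about 27% in these data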;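 note: 0% = acetylcholine EC80 with DMSO and 100% = DMSO without agonist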
M5 PAM – human M5 muscarinic receptor positive allosteric modulators, primary screen, CHO-K1 cells, Fluo-8 calcium fluorescence. Muscarinic acetylcholine receptor M5 (Homo sapiens), P08912. CHO-K1 hM5, ACh EC20 PAM; 0% = ACh EC20, 100% = ACh EC100. activation, % at 3 µM. 360,000 tested, 0.3% active;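 active = activation above the run cutoff, the mean activation of all test compounds plus 3 SD, cut at about 18% in these data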
Target sequence (P08912 whole entry, looked up): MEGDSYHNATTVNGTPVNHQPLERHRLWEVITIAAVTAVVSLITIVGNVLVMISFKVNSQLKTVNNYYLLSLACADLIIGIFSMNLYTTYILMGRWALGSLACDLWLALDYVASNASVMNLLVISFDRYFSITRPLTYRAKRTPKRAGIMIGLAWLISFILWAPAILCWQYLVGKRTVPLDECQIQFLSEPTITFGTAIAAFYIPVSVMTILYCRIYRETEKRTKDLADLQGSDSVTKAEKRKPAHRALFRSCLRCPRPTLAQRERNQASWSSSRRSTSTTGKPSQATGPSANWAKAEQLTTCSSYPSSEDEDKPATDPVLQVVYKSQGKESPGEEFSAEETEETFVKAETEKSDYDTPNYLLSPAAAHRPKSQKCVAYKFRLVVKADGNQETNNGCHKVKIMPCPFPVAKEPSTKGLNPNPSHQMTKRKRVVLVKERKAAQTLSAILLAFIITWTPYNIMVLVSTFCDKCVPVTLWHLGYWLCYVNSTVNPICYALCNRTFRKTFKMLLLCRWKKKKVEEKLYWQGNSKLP
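system = human M5 receptor in CHO-K1 cells | compound = one concentration, 3 µM final (nominal) | schedule = Post-acetylcholine fluorescence recording 140 s | signal = Fluo-8 calcium dye fluorescence, kinetic read | benchmarks = low control EC20 acetylcholine (0%), high control EC100 acetylcholine (100%) | repeats = singlicate, one well per test compound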
M5 antag – human M5 muscarinic receptor antagonists, primary screen, CHO cells, Fluo-8 calcium fluorescence. CHO-hM5 cells, ACh EC80. AID 624040, 2012. Muscarinic acetylcholine receptor M5 (Homo sapiens), P08912. inhibition, % at 3 µM. 360,000 tested, 0.59% active;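 active = inhibition above a per-plate cutoff, the mean of that plate's test compounds plus 3 SD, cut at about 27% in these data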;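 note: 0% = acetylcholine EC80 with DMSO and 100% = DMSO without agonist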
CHRM4 agonist – human M4 muscarinic receptor agonists, primary screen, CHO-K1 cells, Fluo-8 calcium fluorescence; 360,000 tested, 0.14% active; CHO-K1 hM4/Gqi5; vehicle 0%, full acetylcholine response 100%; AID 624127, 2012; activation, % at 3 µM;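 active = activation above the run mean over all test wells plus 3 SD, cut at about 32% in these data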;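 note: peak over basal fluorescence ratio per well then scaled between controls; 0% = DMSO wells and 100% = acetylcholine at EC100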
M5 ag – human M5 muscarinic receptor agonists, primary screen, CHO-K1 cells, Fluo-8 calcium fluorescence. activation, % at 3 µM. 360,000 tested, 0.19% active. Muscarinic acetylcholine receptor M5 (Homo sapiens), P08912. CHO-K1 hM5 cells; 0% DMSO wells, 100% maximal acetylcholine response. AID 624037, 2012;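 active = activation above the run's mean over test compounds plus 3 SD, cut at about 23% in these data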;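 note: signal is peak over basal fluorescence ratio across the kinetic read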
M4 PAM – human M4 muscarinic receptor positive allosteric modulators, primary screen, CHO-K1 cells, Fluo-8 calcium fluorescence; 360,000 tested, 0.4% active; activation, % at 3 µM; Muscarinic acetylcholine receptor M4 (Homo sapiens), P08173; CHO-K1 hM4/Gqi5, ACh EC20; 0% = ACh EC20, 100% = maximal ACh; AID 624126, 2012;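 active = activation above its plate's cutoff, the mean activation of sample wells plus 3 SD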
* hit, by the source's call.

For COc1ccccc1Nc1nc2ccccc2n1C the results were CHRM4 antagonist 44*, M5 PAM 5, M5 antag 2, CHRM4 agonist -1, M5 ag 0 and M4 PAM -8.
CCC1(c2ccc(F)cc2)NC(=O)N(CC(=O)Nc2ccc(C(N)=O)cc2)C1=O (stereo not drawn) was read as CHRM4 antagonist 7, M5 PAM 5, M5 antag 9, CHRM4 agonist 1, M5 ag -1 and M4 PAM 2.
`CC1(c2ccc(OC(F)F)cc2)NC(=O)N(CC(=O)Nc2cccc(F)c2)C1=O` (stereo not drawn) gave CHRM4 antagonist 26*, M5 PAM 1, M5 antag 25, CHRM4 agonist 98*, M5 ag 45* and M4 PAM -23.
O=C1NC[C@H](CCCCN2C[C@H](Cc3ccccc3)N(CC3CCCCC3)C(=O)C2=O)N(CCc2ccccc2)C1=O was read as CHRM4 antagonist -11, M5 PAM 1, M5 antag -5, CHRM4 agonist 1, M5 ag 2 and M4 PAM 4.
`CCN(CC)c1ccc(/C=C/C(=O)c2ccc(Br)cc2)cc1` gave CHRM4 antagonist 67*, M5 PAM -18, M5 antag 67*, CHRM4 agonist 94*, M5 ag 113* and M4 PAM -17.
`O=C1c2ccccc2CCc2ccccc21` gave CHRM4 antagonist -6, M5 PAM 2, M5 antag 8, CHRM4 agonist -1, M5 ag -3 and M4 PAM 6.
For CCOC(=O)N1CCC(N2CCN(Cc3ccc(F)c(F)c3)C(CCO)C2)CC1 (stereo not drawn) the results were CHRM4 antagonist -1, M5 PAM 3, M5 antag -2, CHRM4 agonist 1, M5 ag -9 and M4 PAM 2.
Screening Nc1ncnc2c1ncn2C1CCCO1 (stereo not drawn) returned CHRM4 antagonist 9, M5 PAM -19, M5 antag 10, CHRM4 agonist 0, M5 ag 28* and M4 PAM -9.
`S=C(NCCCN1CCOCC1)N(Cc1ccccc1)Cc1ccccc1` gave CHRM4 antagonist 18, M5 PAM -15, M5 antag 31*, CHRM4 agonist 0, M5 ag -8 and M4 PAM -11.
For Nc1ccc(-c2c3ccc(=O)cc-3oc3cc(O)ccc23)c(C(=O)O)c1 the results were CHRM4 antagonist 26, M5 PAM -44, M5 antag 42*, CHRM4 agonist 426*, M5 ag 270* and M4 PAM -20.
Screening COc1ccc(CN(C)C(=O)c2cc(-c3ccccc3)nc3ccc(C)cc23)c(OC)c1 returned CHRM4 antagonist 31*, M5 PAM -16, M5 antag 18, CHRM4 agonist 14, M5 ag 3 and M4 PAM -9.
Screening Cc1cccc(N/C(N)=N/c2nc(C)cc(C)n2)c1 returned CHRM4 antagonist 16, M5 PAM -12, M5 antag -1, CHRM4 agonist 37*, M5 ag 14 and M4 PAM -7.
CC1CN(C(C)C)C(=S)NC1=O (stereo not drawn) was read as CHRM4 antagonist 1, M5 PAM 3, M5 antag 7, CHRM4 agonist 0, M5 ag 3 and M4 PAM 5.
`CCCC(=O)Nc1cc(Cl)ccc1C` gave CHRM4 antagonist -9, M5 PAM 6, M5 antag -4, CHRM4 agonist 0, M5 ag 0 and M4 PAM 3.
Screening CC1CCN(C(=O)C2CCC(CNS(=O)(=O)c3ccc4c(c3)C(C)(C)C(=O)N4C)CC2)CC1 (stereo not drawn) returned CHRM4 antagonist -1, M5 PAM 2, M5 antag -1, CHRM4 agonist 0, M5 ag 1 and M4 PAM 4.
Screening Nc1c(O)cccc1C(=O)O returned CHRM4 antagonist -3, M5 PAM 4, M5 antag -10, CHRM4 agonist 1, M5 ag 1 and M4 PAM 4.
`COc1cccc(C2=NCCc3cc4c(cc32)OCO4)c1OC` gave CHRM4 antagonist 10, M5 PAM -4, M5 antag 4, CHRM4 agonist 3, M5 ag 1 and M4 PAM -4.
Screening OC(C#CCCN1CCCCC1)(c1ccccc1)C1CCCCC1 (stereo not drawn) returned CHRM4 antagonist 97*, M5 PAM -32, M5 antag 98*, CHRM4 agonist 3, M5 ag -20 and M4 PAM -59.
For O=[N+]([O-])c1ccc(COc2cccnc2)cc1 the results were CHRM4 antagonist -7, M5 PAM -3, M5 antag 3, CHRM4 agonist 2, M5 ag 0 and M4 PAM -4.
For CCCOc1cc(N(CC)CC)ccc1/C=C(/C#N)c1nc2ccc(C)cc2[nH]1 the results were CHRM4 antagonist 45*, M5 PAM -19, M5 antag 56*, CHRM4 agonist 31, M5 ag 39* and M4 PAM -33.
For NS(=O)(=O)c1ccc(CCNC(=O)NC2(C(F)(F)F)Oc3ccccc3O2)cc1 the results were CHRM4 antagonist 7, M5 PAM 31*, M5 antag -12, CHRM4 agonist 0, M5 ag -13 and M4 PAM -7.
For COc1ccc([C@H]2C[C@@H](O)[C@H](n3cc(C4CC4)nn3)CN2C(=O)c2cccs2)cc1 the results were CHRM4 antagonist -24, M5 PAM -2, M5 antag 0, CHRM4 agonist 2, M5 ag 1 and M4 PAM 3.
Screening COc1ccc(-n2nc3c(N4CCC(C(=O)N5CCC(C)CC5)CC4)nnc(C)c3c2C)cc1 returned CHRM4 antagonist 20, M5 PAM -15, M5 antag 43*, CHRM4 agonist 1, M5 ag -5 and M4 PAM -12.
`CCCCCCCCCCOC(=O)Cn1c(COc2ccccc2C)[n+](C)c2ccccc21` gave CHRM4 antagonist 92*, M5 PAM -33, M5 antag 53*, CHRM4 agonist 28, M5 ag -27 and M4 PAM -18.
`Cc1cccc(C)c1NC(=O)C(C)n1c(-c2ccc(=O)[nH]c2)nc2ccccc21` (stereo not drawn) gave CHRM4 antagonist -7, M5 PAM -1, M5 antag -2, CHRM4 agonist 4, M5 ag 1 and M4 PAM 7.
